Substitutions are numbered along the chain they refer to.
How the values were obtained:
Format in all cases: cell-based, rabbit
D444E-EAAC1 = molecular target: T1, D444E-EAAC1 (Oryctolagus cuniculus, UniProt P31597, D444E); test: Blockade of sodium-dependent transient currents; settings: for Decay time of transient currents blocked: at +80 mV; for IC50: read-out: IC50 for substrates/blockers of charge movements, Xenopus oocytes, mean ± SEM
T1 sequence (P31597 1-524 D444E): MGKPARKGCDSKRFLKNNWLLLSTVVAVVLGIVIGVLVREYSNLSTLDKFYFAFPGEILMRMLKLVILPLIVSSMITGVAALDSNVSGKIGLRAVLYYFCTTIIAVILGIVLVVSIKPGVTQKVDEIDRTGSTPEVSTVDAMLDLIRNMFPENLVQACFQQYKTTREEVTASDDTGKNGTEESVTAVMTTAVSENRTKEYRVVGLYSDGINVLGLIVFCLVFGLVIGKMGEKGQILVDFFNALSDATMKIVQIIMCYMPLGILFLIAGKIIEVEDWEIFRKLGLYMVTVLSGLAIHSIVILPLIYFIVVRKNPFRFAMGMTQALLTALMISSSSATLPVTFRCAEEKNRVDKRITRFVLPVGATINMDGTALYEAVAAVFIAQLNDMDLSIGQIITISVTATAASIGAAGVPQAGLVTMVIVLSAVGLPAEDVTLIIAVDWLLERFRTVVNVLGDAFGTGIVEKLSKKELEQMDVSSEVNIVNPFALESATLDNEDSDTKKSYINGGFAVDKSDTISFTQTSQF
In short: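 Oocytes expressing the mutant were voltage clamped in ND96 (pH 7.5, HEPES) and stepped from −25 mV. Transients are buffer current minus buffer-plus-compound current. Charge is the sum of current–time integrals at −100 and +80 mV, normalised to 1 mM L-aspartate or 15 mM succinate, and fitted to a generalized Hill equation. Decay constants come from a first-order exponential fit; mean ± SEM of 3–10 oocytes.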

WT-EAAC1 = molecular target: T2, WT-EAAC1 (Oryctolagus cuniculus, UniProt P31597); settings: 2 mM, NaSCN-based buffer
T2 sequence (P31597 1-524): T1 sequence (P31597 1-524 D444E) with E444D
In short: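 Two-electrode voltage clamp of oocytes in buffer with all NaCl replaced by NaSCN, grounded through a 2% agarose/2 M KCl bridge. Compounds were 2 mM; TBOA (10 μM) was added to a stopped bath. Steps from −25 mV to −100…+40 mV. Net steady-state current (with minus without) was normalised to the L-aspartate current at +40 mV; mean ± SEM of 3 oocytes (L-aspartate n = 6).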

D444C-EAAC1 = molecular target: T3, D444C-EAAC1 (Oryctolagus cuniculus, UniProt P31597, D444C); test: Blockade of sodium-dependent transient currents; settings: D444C; for Decay time of transient currents blocked: 10 mM compound, at −100 mV; for IC50: read-out: IC50 for substrates/blockers of charge movements, Xenopus oocytes, mean ± SEM
T3 sequence (P31597 1-524 D444C): T1 sequence (P31597 1-524 D444E) with E444C
In short: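 Steps from −25 mV to −100…+40 mV. Transients taken as current without minus current with compound. Charge is the sum of integrals at −100 and +40 mV, normalised to 10 mM of the same compound. IC50 from a generalized Hill fit; decay from a first-order exponential; 3–10 oocytes.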

D444S-EAAC1 = molecular target: T4, D444S-EAAC1 (Oryctolagus cuniculus, UniProt P31597, D444S); test: Blockade of sodium-dependent transient currents; settings: D444S; for Decay time of transient currents blocked: 10 mM compound, at −100 mV; for IC50: read-out: IC50 for substrates/blockers of charge movements, Xenopus oocytes, mean ± SEM
T4 sequence (P31597 1-524 D444S): T1 sequence (P31597 1-524 D444E) with E444S
In short: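 Oocytes expressing the mutant were clamped in sodium ND96 and given 250-ms pulses from −25 mV to −100…+40 mV, with and without compound; TBOA was added to a stopped bath. Isolated transients (without minus with compound) were integrated at −100 and +40 mV and summed. Charge was normalised to 10 mM of each compound and Hill-fitted; 4–6 oocytes. Decay came from an exponential fit; 3–10 oocytes.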

| Compound | Decay time of transient currents blocked (D444E-EAAC1; 10 mM compound) | IC50 (D444E-EAAC1) | Effect on the anion conductance (WT-EAAC1) | Decay time of transient currents blocked (D444C-EAAC1) | IC50 (D444C-EAAC1) | Decay time of transient currents blocked (D444S-EAAC1) | IC50 (D444S-EAAC1) | Suppression of the transient currents (D444E-EAAC1; 2 mM) | Decay time of transient currents blocked (D444E-EAAC1; 15 mM succinate) | Inhibition of the transient currents, concentration dependence (D444E-EAAC1; up to 15 mM) |
| --- | --- | --- | --- | --- | --- | --- | --- | --- | --- | --- |
| N[C@@H](CC(=O)O)C(=O)O [L-Aspartate, L-aspartate] | 10.6 ± 1 ms | 9 ± 1 µM | stimulated the anion conductance | 19.3 ± 1 ms | 12 ± 2 µM | 12.2 ± 0.6 ms | 130 ± 15 µM | – | – | – |
| O=C(O)CCC(=O)O [Succinate, succinate] | – | > 6000 µM | not seen | 15.7 ± 1.1 ms | 840 ± 70 µM | 9.9 ± 0.7 ms | 1340 ± 110 µM | only slightly suppressed | 5.1 ± 0.7 ms | saturation was not reached |

Source: paper PMC2151622 (The Journal of General Physiology, 2007)
